From ChEMBL document CHEMBL4765310, “Discovery of 4-(3,5-dimethoxy-4-(((4-methoxyphenethyl)amino)methyl)phenoxy)-N-phenylaniline as a novel c-myc inhibitor against colorectal cancer in vitro and in vivo” (Eur J Med Chem, 2020) come the findings set out here.

Assay [1] can be described thus: Inhibition of dimerization of N-terminal His6-tagged human c-Myc bHLHZip domain (353 to 439 residues)/Max(151 residues) (unknown origin) expressed in Escherichia coli BL21DE3 measured after 1 hr by ELISA. A digest of the protocol: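 Myc bHLHZip (5.5 μg/well) was coated at 4 °C for 24 h in PBS pH 7.0 buffer (EDTA, KCl, MgCl2, glycerol, NP40, DTT), then blocked with 3% BSA for 2 h at 37 °C. Detection used rabbit anti-c-Myc, HRP anti-rabbit and TMB, read at 450 nm.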
For orientation: In an ELISA, binding on a coated surface is turned into a signal by an enzyme label.

In the next assay the test system is HCT-116. Description: Antiproliferative activity against human HCT-116 cells assessed as inhibition of cell viability measured after 72 hrs by MTT assay. It counts as functional, cell-based. The settings on record: HCT-116, 72 h. A digest of the protocol:
(§1)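 Cells kept at 37 °C, 5% CO₂ in RPMI 1640, L-15 or DMEM with 10% FBS and 1% penicillin-streptomycin. Plated at 2-4 × 10³ cells/well and dosed 24 h after plating. After 72 h exposure, MTT added for 2-4 h at 37 °C. Formazan dissolved in DMSO, absorbance read at 570 nm. IC50 is the mean of at least three independent experiments.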
(In general: Formazan colour is commonly taken as a measure of viable cells.)

The next assay deals with DLD-1. Nature of the assay: Antiproliferative activity against human DLD-1 cells assessed as inhibition of cell viability measured after 72 hrs by MTT assay. It counts as functional, cell-based. Conditions: DLD-1, 72 h. In a few lines:
as §1

The next assay deals with HT-29. Description: Antiproliferative activity against human HT-29 cells assessed as inhibition of cell viability measured after 72 hrs by MTT assay. Format: functional, cell-based. Conditions: HT-29, 72 h. A digest of the protocol:
as §1

Another assay concerns HCT-15. Nature of the assay: Antiproliferative activity against human HCT-15 cells assessed as inhibition of cell viability measured after 72 hrs by MTT assay. Format: functional, cell-based. The settings on record: HCT-15, 72 h. A digest of the protocol:
as §1

The next assay is filed under the species Homo sapiens. Description: Inhibition of dimerization of N-terminal His6-tagged human c-Myc bHLHZip domain (353 to 439 residues)/Max(151 residues) (unknown origin) expressed in Escherichia coli BL21DE3 assessed as inhibition of c-Myc/Max/DNA complex formation at 20 uM preincubated with c-Myc/Max for 1.5 hrs followed by incubation with DNA oligo for 0.5 hrs by EMSA analysis relative to control. The settings on record: time 2.0 hrs. In a few lines:
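Gel-shift used His-tagged Myc/Max complex (50 nM) with a biotinylated E-box duplex oligo (50 nM). Buffer was PBS pH 7.0 with 10 mM EDTA, 500 mM KCl, 30 mM MgCl2, 5% glycerol, 0.1% NP40, 1.5 mM DTT and 10% DMSO. Protein was preincubated with compound at 20 μM for 1.5 h at room temperature, then DNA was added for 0.5 h. Inhibition is relative to DMSO; three independent experiments.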
A general note: Mobility shift assays separate free from complexed probe on a gel.

The test system of a further assay is SW-620. Nature of the assay: Antiproliferative activity against human SW-620 cells assessed as inhibition of cell viability measured after 72 hrs by MTT assay. Format: functional, cell-based. The settings on record: SW-620, 72 h. A digest of the protocol:
as §1

pIC50: −log10 of the molar value. A value given as a limit tells only on which side of the number the result lay.

For `COc1cc(Oc2cccc(Nc3ccccc3)c2)cc(OC)c1CNCCNC(C)=O`, the pIC50 (usually the negative decadic logarithm of the IC50, by convention in mol/L) in assay [1] is below 3.82; with HCT-116, 4.74; with DLD-1, 5.22; with HT-29, 5.40; in the assay on HCT-15 it was 5.29; in the assay with SW-620, 4.92. Further, the inhibition (usually the share of the control response that was lost under treatment) in the assay filed under Homo sapiens came out at 10.2%.
In the case of `COc1ccc(CCCNCc2c(OC)cc(Oc3ccc(Nc4ccccc4)cc3)cc2OC)cc1`, the pIC50 in assay [1] was 4.14; in the assay on HCT-116, 5.49; in the assay with DLD-1, 5.33; in the assay on HT-29, 5.16; in the assay on HCT-15 it was 5.66; in the assay with SW-620, 4.84. In the assay listed under Homo sapiens, the inhibition came out at 70.6%.
For the compound `COc1cc(Oc2cccc(Nc3ccccc3)c2)cc(OC)c1CNCc1ccc(Br)cc1`, the pIC50 in assay [1] is 3.89; in the assay with HCT-116, 5.21; in the assay on DLD-1, 5.45; with HT-29, 5.51; in the assay on HCT-15, 5.27; with SW-620 it was 4.95. Further, the inhibition in the assay filed under Homo sapiens came out at 29.3%.
In the case of `COc1cc(Oc2cccc(Nc3ccccc3)c2)cc(OC)c1CNCCc1ccc(C)cc1`, the pIC50 in assay [1] was 4.06; in the assay on HCT-116 it was 5.48; with DLD-1, 5.73; in the assay with HT-29, 5.90; with HCT-15, 5.54; in the assay with SW-620 it was 5.24. Besides, the inhibition in the assay listed under Homo sapiens came out at 46.2%.
Turning to `COc1ccc(CCCNCc2c(OC)cc(Oc3cccc(Nc4ccccc4)c3)cc2OC)cc1`, the pIC50 in assay [1] is 3.83; with HCT-116, 5.55; in the assay with DLD-1, 5.60; in the assay on HT-29, 5.48; with HCT-15, 6.14; in the assay with SW-620, 5.19. Moreover, the inhibition in the assay listed under Homo sapiens came to 63.4%.
`COc1cc(Oc2cccc(Nc3ccccc3)c2)cc(OC)c1CN[C@H](C)c1ccccc1`: the pIC50 was 3.94 in assay [1]; below 4.70 in the assay with HCT-116; 5.07 in the assay on DLD-1; 5.29 in the assay with HT-29; 5.12 in the assay with HCT-15; 4.73 in the assay on SW-620. In addition, in the assay listed under Homo sapiens, the inhibition amounted to 30.5%.
Turning to `COc1ccc(CNCc2c(OC)cc(Oc3cccc(Nc4ccccc4)c3)cc2OC)cc1`, the pIC50 is 4.07 in assay [1]; 5.58 in the assay with HCT-116; 5.72 with DLD-1; 5.72 with HT-29; 5.58 in the assay on HCT-15; 5.16 in the assay with SW-620. Further, in the assay listed under Homo sapiens, the inhibition came to 48.7%.
With `COc1cc(Oc2cccc(Nc3ccccc3)c2)cc(OC)c1CNC(C)C`, the pIC50 in assay [1] is below 3.82; in the assay on HCT-116 it was below 4.70; in the assay on DLD-1, below 4.70; in the assay with HT-29, below 4.70; with HCT-15 it was below 4.70; in the assay on SW-620, below 4.70.
For the compound `COc1cc(Oc2cccc(Nc3ccccc3)c2)cc(OC)c1CNCCc1ccccc1`, the pIC50 in assay [1] was 4.02; in the assay with HCT-116 it was 4.87; in the assay on DLD-1, 5.17; with HT-29, 5.22; in the assay on HCT-15 it was 5.21; in the assay with SW-620, 4.93. Also, in the assay filed under Homo sapiens, the inhibition came out at 45.1%.
Consider `COc1cc(Oc2cccc(Nc3ccccc3)c2)cc(OC)c1CNCc1ccc(F)cc1`, for which the pIC50 was 3.86 in assay [1]; 5.37 in the assay with HCT-116; 5.58 in the assay with DLD-1; 5.56 in the assay with HT-29; 5.44 with HCT-15; 5.17 with SW-620. For the same compound, the inhibition in the assay filed under Homo sapiens was 21.2%.
As to `COc1cc(Oc2cccc(Nc3ccccc3)c2)cc(OC)c1CN1CCN(CCO)CC1`, the pIC50 was below 3.82 in assay [1]; below 4.70 in the assay with HCT-116; below 4.70 with DLD-1; below 4.70 in the assay with HT-29; 5.19 with HCT-15; below 4.70 with SW-620.
With `COc1cc(Oc2cccc(Nc3ccccc3)c2)cc(OC)c1CNCc1ccccc1`, the pIC50 is 3.90 in assay [1]; 5.39 in the assay with HCT-116; 5.28 in the assay on DLD-1; 5.48 in the assay with HT-29; 5.30 in the assay with HCT-15; 5.13 with SW-620. Further, in the assay filed under Homo sapiens, the inhibition was 26.4%.
Consider `COc1cc(Oc2cccc(Nc3ccccc3)c2)cc(OC)c1CNCc1ccc(O)cc1`, for which the pIC50 in assay [1] was 3.91; in the assay on HCT-116, 5.47; in the assay with DLD-1 it was 5.57; in the assay on HT-29, 5.66; in the assay with HCT-15 it was 5.46; in the assay with SW-620, 5.10. Besides, the inhibition in the assay listed under Homo sapiens worked out at 31.8%.
With `COc1cc(Oc2cccc(Nc3ccccc3)c2)cc(OC)c1CNCCc1ccc(O)cc1`, the pIC50 was 4.08 in assay [1]; 4.80 in the assay on HCT-116; 5.39 in the assay with DLD-1; 5.53 in the assay with HT-29; 5.21 with HCT-15; 4.90 in the assay with SW-620. Moreover, in the assay filed under Homo sapiens, the inhibition stood at 51.7%.
With `CNCc1c(OC)cc(Oc2cccc(Nc3ccccc3)c2)cc1OC`, the pIC50 in assay [1] was below 3.82; in the assay on HCT-116, below 4.70; in the assay with DLD-1, 4.93; in the assay with HT-29 it was 5.13; in the assay on HCT-15, 5.05; in the assay on SW-620, 4.82. Moreover, in the assay filed under Homo sapiens, the inhibition stood at 2.5%.
On to `COc1ccc(CCNCc2ccc(Oc3cccc(Nc4ccccc4)c3)c(OC)c2)cc1`, for which the pIC50 in assay [1] was 3.97; in the assay on HCT-116, 5.51; in the assay with DLD-1 it was 5.23; in the assay with HT-29, 5.56; in the assay with HCT-15 it was 5.47; in the assay on SW-620, 4.96. Also, in the assay listed under Homo sapiens, the inhibition was found to be 42.3%.
Regarding `COc1cc(Oc2cccc(Nc3ccccc3)c2)cc(OC)c1CN(CCO)CCO`, the pIC50 in assay [1] was below 3.82; with HCT-116, below 4.70; in the assay on DLD-1 it was below 4.70; in the assay on HT-29, below 4.70; in the assay with HCT-15 it was 5.05; in the assay with SW-620, below 4.70. In the assay listed under Homo sapiens, the inhibition was determined as 6.1%.
As to `COc1ccc(CCNCc2c(OC)cc(Oc3cccc(Nc4ccccc4)c3)cc2OC)cc1`, the pIC50 in assay [1] was 4.16; in the assay with HCT-116, 6.01; with DLD-1, 5.95; in the assay on HT-29 it was 5.99; with HCT-15, 5.90; in the assay on SW-620, 5.21. For the same compound, the inhibition in the assay filed under Homo sapiens was 75.1%.
Turning to `COc1ccc(CCNCc2ccc(Oc3cccc(Nc4ccccc4)c3)cc2OC)cc1`, the pIC50 in assay [1] is 3.99; in the assay on HCT-116 it was 5.57; in the assay on DLD-1 it was 5.39; in the assay on HT-29 it was 5.40; with HCT-15, 5.99; in the assay on SW-620, 5.11. The inhibition in the assay listed under Homo sapiens was 42.1%.
With `COc1ccc(CCNCc2ccc(Oc3cccc(Nc4ccccc4)c3)cc2)cc1`, the pIC50 in assay [1] was 3.94; in the assay with HCT-116, 5.40; with DLD-1 it was 5.33; with HT-29, 5.16; in the assay on HCT-15, 5.66; with SW-620, 4.84. The inhibition in the assay filed under Homo sapiens was found to be 35.6%.
For `COc1cc(Oc2cccc(Nc3ccccc3)c2)cc(OC)c1CNC1CC1`, the pIC50 in assay [1] is below 3.82; with HCT-116 it was below 4.70; with DLD-1, below 4.70; in the assay with HT-29, 4.91; with HCT-15, 5.21; in the assay with SW-620, below 4.70. Moreover, in the assay listed under Homo sapiens, the inhibition came out at 1.7%.
Consider `COc1cccc(CCNCc2c(OC)cc(Oc3cccc(Nc4ccccc4)c3)cc2OC)c1`, for which the pIC50 is 4.11 in assay [1]; 5.40 in the assay on HCT-116; 5.63 in the assay with DLD-1; 5.63 in the assay with HT-29; 5.89 in the assay on HCT-15; 5.41 in the assay on SW-620. The inhibition in the assay filed under Homo sapiens was found to be 60.8%.
Consider `COc1cc(Oc2cccc(Nc3ccccc3)c2)cc(OC)c1CNCc1ccc2c(c1)OCO2`, for which the pIC50 is 3.98 in assay [1]; below 4.70 in the assay on HCT-116; 5.07 in the assay with DLD-1; 5.07 in the assay on HT-29; 5.05 in the assay on HCT-15; below 4.70 in the assay on SW-620. In addition, the inhibition in the assay filed under Homo sapiens is 42.1%.
As for `COc1cc(Oc2cccc(Nc3ccccc3)c2)cc(OC)c1CNCc1ccc(Cl)cc1`, the pIC50 in assay [1] is 3.91; in the assay with HCT-116, 5.48; with DLD-1 it was 5.43; in the assay on HT-29, 5.47; in the assay on HCT-15, 5.31; in the assay on SW-620, 5.20. The inhibition in the assay listed under Homo sapiens is 25.7%.
For the compound `COc1ccccc1CCNCc1c(OC)cc(Oc2cccc(Nc3ccccc3)c2)cc1OC`, the pIC50 was 4.14 in assay [1]; 5.47 with HCT-116; 5.63 with DLD-1; 5.67 with HT-29; 5.92 in the assay on HCT-15; 5.44 with SW-620. Also, the inhibition in the assay listed under Homo sapiens is 67.4%.
